In ChEMBL document CHEMBL1759890, “3,5-Disubstituted-indole-7-carboxamides: the discovery of a novel series of potent, selective inhibitors of IKK-β” (Bioorg Med Chem Lett, 2011):

Tests used:
Aurora kinase A = target: T1, Aurora kinase A (Homo sapiens, UniProt O14965); assay: Inhibition of Aurora A kinase
T1 sequence (O14965 whole entry): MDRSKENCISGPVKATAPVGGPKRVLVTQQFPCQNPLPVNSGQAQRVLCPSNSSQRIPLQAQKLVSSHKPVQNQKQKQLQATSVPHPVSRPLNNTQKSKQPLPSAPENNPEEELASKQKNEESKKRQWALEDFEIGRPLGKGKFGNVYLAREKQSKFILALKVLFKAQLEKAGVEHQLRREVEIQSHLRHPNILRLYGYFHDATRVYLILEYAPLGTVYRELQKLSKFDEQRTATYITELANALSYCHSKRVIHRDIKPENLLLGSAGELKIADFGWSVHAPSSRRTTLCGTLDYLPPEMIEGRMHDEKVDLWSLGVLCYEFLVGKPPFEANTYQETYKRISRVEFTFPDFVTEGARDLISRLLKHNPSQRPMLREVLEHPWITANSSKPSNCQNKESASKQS

[1] = target: T2, Inhibitor of nuclear factor kappa-B kinase subunit alpha (Homo sapiens, UniProt O15111); assay: Inhibition of IKK-alpha
T2 sequence (O15111 whole entry): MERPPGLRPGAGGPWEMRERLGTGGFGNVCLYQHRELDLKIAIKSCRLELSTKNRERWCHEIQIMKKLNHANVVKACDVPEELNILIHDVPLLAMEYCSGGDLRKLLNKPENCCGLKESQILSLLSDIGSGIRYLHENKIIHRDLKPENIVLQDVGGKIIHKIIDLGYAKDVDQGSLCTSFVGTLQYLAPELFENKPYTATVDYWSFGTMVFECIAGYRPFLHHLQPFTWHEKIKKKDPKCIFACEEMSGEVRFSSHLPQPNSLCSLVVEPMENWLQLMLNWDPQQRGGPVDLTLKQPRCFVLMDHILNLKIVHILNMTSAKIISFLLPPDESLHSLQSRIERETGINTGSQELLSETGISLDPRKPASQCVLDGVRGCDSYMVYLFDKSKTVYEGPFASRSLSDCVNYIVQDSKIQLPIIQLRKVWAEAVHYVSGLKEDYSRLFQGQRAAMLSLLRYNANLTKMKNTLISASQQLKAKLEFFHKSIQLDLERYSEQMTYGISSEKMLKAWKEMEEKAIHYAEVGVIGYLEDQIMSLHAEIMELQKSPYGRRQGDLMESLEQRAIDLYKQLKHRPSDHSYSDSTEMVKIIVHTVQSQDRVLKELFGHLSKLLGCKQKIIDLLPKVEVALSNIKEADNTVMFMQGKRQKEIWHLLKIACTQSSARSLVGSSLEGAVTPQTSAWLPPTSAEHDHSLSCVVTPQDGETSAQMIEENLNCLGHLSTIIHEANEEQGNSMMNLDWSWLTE
Summary of the method: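 Done the same way as the IKK-β TR-FRET assay but with 6-His-tagged full-length IKK-α. Buffer is 50 mM HEPES, 10 mM MgCl₂, 1 mM CHAPS pH 7.4, 1 mM DTT, 0.01% w/v BSA. GST-IκBα substrate 25 nM final, ATP 1 μM final, DMSO below 5% final. Error about ±0.3 log units.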

[2] = target: T3, Receptor-type tyrosine-protein kinase FLT3 (Homo sapiens, UniProt P36888); assay: Binding affinity to FLT3 assessed as dissociation constant
T3 sequence (P36888 whole entry): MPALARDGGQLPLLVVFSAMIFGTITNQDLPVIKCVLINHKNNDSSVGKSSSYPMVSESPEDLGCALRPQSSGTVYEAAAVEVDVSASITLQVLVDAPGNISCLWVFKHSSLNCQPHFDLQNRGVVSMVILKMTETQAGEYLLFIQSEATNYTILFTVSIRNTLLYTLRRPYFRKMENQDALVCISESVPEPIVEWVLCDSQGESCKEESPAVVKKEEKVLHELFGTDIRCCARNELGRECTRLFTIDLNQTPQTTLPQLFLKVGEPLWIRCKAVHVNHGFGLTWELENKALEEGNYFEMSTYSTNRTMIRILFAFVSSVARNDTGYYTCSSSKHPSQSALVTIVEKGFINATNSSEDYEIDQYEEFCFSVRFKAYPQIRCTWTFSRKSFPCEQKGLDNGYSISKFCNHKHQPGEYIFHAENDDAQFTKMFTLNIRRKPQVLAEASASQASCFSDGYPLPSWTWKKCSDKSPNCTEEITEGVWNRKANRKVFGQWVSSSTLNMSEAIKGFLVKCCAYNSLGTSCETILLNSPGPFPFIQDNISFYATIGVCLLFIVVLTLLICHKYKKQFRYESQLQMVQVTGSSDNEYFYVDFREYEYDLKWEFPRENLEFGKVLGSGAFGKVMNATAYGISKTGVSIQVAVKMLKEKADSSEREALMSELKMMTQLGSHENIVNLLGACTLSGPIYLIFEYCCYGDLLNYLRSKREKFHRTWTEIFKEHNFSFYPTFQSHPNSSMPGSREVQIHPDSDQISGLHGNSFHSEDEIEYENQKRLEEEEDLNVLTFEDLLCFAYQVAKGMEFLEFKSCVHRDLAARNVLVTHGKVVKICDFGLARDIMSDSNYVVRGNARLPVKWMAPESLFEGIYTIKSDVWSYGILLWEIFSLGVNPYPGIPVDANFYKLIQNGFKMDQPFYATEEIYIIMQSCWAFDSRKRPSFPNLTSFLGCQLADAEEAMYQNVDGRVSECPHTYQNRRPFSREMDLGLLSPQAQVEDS

PBMC = assay: Antiinflammatory activity in human PBMC assessed as inhibition of LPS-induced TNF-alpha production; assay type: functional, cell-based
Summary of the method: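 Human peripheral blood mononuclear cells stimulated with LPS. Read-out is inhibition of TNF-α production, reported as pIC50.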

[3] = target: Tyrosine-protein kinase BTK (Homo sapiens, UniProt Q06187); assay: Inhibition of BTK
Chain of Tyrosine-protein kinase BTK (Q06187 whole entry): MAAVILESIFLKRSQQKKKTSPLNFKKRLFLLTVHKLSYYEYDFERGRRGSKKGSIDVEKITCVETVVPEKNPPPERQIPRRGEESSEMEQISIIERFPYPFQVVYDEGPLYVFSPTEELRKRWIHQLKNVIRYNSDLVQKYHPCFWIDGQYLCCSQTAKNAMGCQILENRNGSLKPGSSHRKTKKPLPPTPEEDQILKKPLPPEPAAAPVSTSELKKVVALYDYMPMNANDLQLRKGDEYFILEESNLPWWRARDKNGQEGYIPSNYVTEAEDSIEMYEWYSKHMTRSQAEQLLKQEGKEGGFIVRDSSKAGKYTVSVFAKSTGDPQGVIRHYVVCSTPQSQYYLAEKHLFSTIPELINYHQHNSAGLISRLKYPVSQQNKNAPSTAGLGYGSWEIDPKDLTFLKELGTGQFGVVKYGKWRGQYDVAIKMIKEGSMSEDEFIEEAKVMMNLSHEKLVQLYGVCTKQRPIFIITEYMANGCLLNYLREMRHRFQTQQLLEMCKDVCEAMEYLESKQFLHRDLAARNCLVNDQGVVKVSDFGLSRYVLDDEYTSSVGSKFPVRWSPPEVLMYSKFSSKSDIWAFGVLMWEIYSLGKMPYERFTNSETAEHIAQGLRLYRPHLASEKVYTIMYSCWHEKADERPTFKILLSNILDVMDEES

IC50 (Aurora kinase A): 1260 nM
IC50 [1]: 2000 nM
Kd [2]: 1260 nM
IC50 [3]: 1580 nM
SMILES: CCCS(=O)(=O)N1CCC(c2c[nH]c3c(C(N)=O)cc(-c4ccccc4)cc23)CC1
IC50 (PBMC): 631 nM
